Legend:
[1] = system: Mus musculus; assay: Antidepressant activity against reserpine induced ptosis in mice after intraperitoneal administration.; assay type: functional; details: ip
Summary of the method: (§1)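 Female CD1 mice (18-22 g) received the drug in distilled water/gum tragacanth ip at multiple doses (7-20 mice/dose), given together with reserpine (2 mg/kg iv). One hour later, palpebral ptosis (half or more of the lid closed) was scored all-or-none. Screening dose was at most 50% of the seizure threshold dose.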

[2] = system: Mus musculus; assay: Serotonergic activity was determined by measuring the potentiation of 5-hydroxytryptophan in mice upon ip administration; assay type: functional
Summary of the method: (§2)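 Drug was injected ip in distilled water/gum tragacanth to female CD1 mice (18-22 g) at multiple doses (7-20 mice/dose), 30 min before a threshold dose of L-5-HTP (200 mg/kg ip). Mice were held singly in small cages, and tremor was scored all-or-none over the 20 min after L-5-HTP.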

[3] = system: Mus musculus; assay: Ability to modify turning behavior of mice after intraperitoneal administration; assay type: functional; details: ip, read-out: MED
Summary of the method: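 Female CD1 mice (25-30 g) were lesioned by stereotaxic injection of 6-OHDA (10 μg in 1 μL saline with 1 mg/mL ascorbic acid) into the right striatum under pentobarbitone (60 mg/kg ip). Seven days later, drug in distilled water/gum tragacanth was given ip at multiple doses (7-20 mice/dose). Ipsilateral turns were counted for 2 min starting 30 min post-dose.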

[4] = Acute toxicity in mice after intraperitoneal administration.; details: mouse, in vivo, ip, LD50
[5] = system: Mus musculus; assay: Compound was tested for antidepressant activity against reserpine induced ptosis in mice after intraperitoneal administration; 50% activity at this maximal tested dose; assay type: functional; details: ip; summary of the method: as §1
[6] = system: Mus musculus; assay: Compound was tested for antidepressant activity against reserpine induced ptosis in mice after intraperitoneal administration.; value ranges from 5.9-6.7; assay type: functional; details: ip; summary of the method: as §1
[7] = system: Mus musculus; assay: Serotonergic activity by measuring the potentiation of 5-hydroxy tryptophan in mice upon ip administration; value ranges from 3.0-4.0; assay type: functional; summary of the method: as §2
[8] = system: Mus musculus; assay: Compound was tested for antidepressant activity against reserpine induced ptosis in mice after intraperitoneal administration.; value ranges from 11-16; assay type: functional; details: ip; summary of the method: as §1
[9] = system: Mus musculus; assay: Compound was tested for antidepressant activity against reserpine induced ptosis in mice after intraperitoneal administration.; value ranges from 9-12; assay type: functional; details: ip; summary of the method: as §1
[10] = system: Mus musculus; assay: Serotonergic activity by measuring the potentiation of 5-hydroxy tryptophan in mice upon ip administration; value ranges from 1.4-2.1; assay type: functional; summary of the method: as §2
[11] = system: Mus musculus; assay: Compound was tested for antidepressant activity against reserpine induced ptosis in mice after intraperitoneal administration; value ranges from 1.8-4.1; assay type: functional; details: ip; summary of the method: as §1
[12] = system: Mus musculus; assay: Serotonergic activity by measuring the potentiation of 5-hydroxy tryptophan in mice upon ip administration; value ranges from 3-7.9.; assay type: functional; summary of the method: as §2
[13] = system: Mus musculus; assay: Compound was tested for antidepressant activity against reserpine induced ptosis in mice after intraperitoneal administration.; value ranges from 11-34; assay type: functional; details: ip; summary of the method: as §1
[14] = Compound was tested for acute toxicity in mice after intraperitoneal administration; assay type: organism-based; details: mouse, in vivo, ip
Summary of the method: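 Female CD1 mice in groups of 5-10 received drug or vehicle (distilled water with gum tragacanth) ip. LD50 was derived graphically.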

[15] = system: Mus musculus; assay: Serotonergic activity by measuring the potentiation of 5-hydroxy tryptophan in mice upon ip administration; value ranges from 3.8-4.9; assay type: functional; summary of the method: as §2
[16] = system: Mus musculus; assay: Compound was tested for antidepressant activity against reserpine induced ptosis in mice after intraperitoneal administration.; value ranges from 4.0-5.7; assay type: functional; details: ip; summary of the method: as §1

Structure (SMILES) | ED50 [1] | ED50 [2] | minimal effective dose [3] | LD50 [4] | also measured
NC(=O)c1cc(-c2ccccc2)nnc1NCCN1CCOCC1 | > 40 mg/kg | > 60 mg/kg | 2 mg/kg | – | –
Cc1cc(-c2ccccc2)nnc1NCCN1CCCC1 | > 30 mg/kg | – | – | 70 mg/kg | –
Cc1cc(-c2ccc(N)cc2)nnc1NCCN1CCOCC1 | > 5 mg/kg | – | > 2 mg/kg | 15 mg/kg | –
Br.Br.Cc1cc(-c2cccc(O)c2)nnc1NCCN1CCOCC1 | > 50 mg/kg | > 30 mg/kg | 10 mg/kg | > 200 mg/kg | –
c1ccc(-c2cc(Cc3ccc4ccccc4c3)c(NCCN3CCOCC3)nn2)cc1 | > 50 mg/kg | > 100 mg/kg | 2 mg/kg | 275 mg/kg | –
Cc1cc(-c2ccccc2Cl)nnc1NCCN1CCOCC1 | > 5 mg/kg | – | 1 mg/kg | 7 mg/kg | –
COc1ccc(-c2cc(C)c(NCCN3CCOCC3)nn2)cc1 | > 5 mg/kg | > 5 mg/kg | > 2 mg/kg | 19 mg/kg | –
Cc1cccc(-c2cc(C)c(NCCN3CCOCC3)nn2)c1 | – | > 10 mg/kg | > 2 mg/kg | 23 mg/kg | ED50 [5]: 10 mg/kg
Cc1cc(Cc2ccccc2)nnc1NCCN1CCOCC1 | > 10 mg/kg | > 10 mg/kg | 2 mg/kg | 30 mg/kg | –
Cc1cc(-c2ccccc2)nnc1NCCCN | 50 mg/kg | > 30 mg/kg | 0.1 mg/kg | 300 mg/kg | –
c1ccc(-c2ccc(NCCN3CCOCC3)nn2)cc1 | – | – | 0.5 mg/kg | 250 mg/kg | ED50 [6]: 6 mg/kg; ED50 [7]: 3.7 mg/kg
CCN(CC)CCNc1nnc(-c2ccccc2)cc1C | > 30 mg/kg | > 30 mg/kg | > 10 mg/kg | 80 mg/kg | –
Cc1ccc(-c2cc(C)c(NCCN3CCOCC3)nn2)cc1 | > 15 mg/kg | > 15 mg/kg | 0.5 mg/kg | 51 mg/kg | –
Cc1cc(-c2ccccc2)nnc1NCC(C)N1CCOCC1 (configuration not stated) | – | > 15 mg/kg | 2 mg/kg | 54 mg/kg | ED50 [8]: 13 mg/kg
Cc1cc(-c2ccsc2)nnc1NCCN1CCOCC1 | – | – | > 10 mg/kg | 72 mg/kg | ED50 [9]: 10 mg/kg; ED50 [10]: 1.7 mg/kg
Br.Br.Cc1cc(-c2ccc(O)cc2)nnc1NCCN1CCOCC1 [MOXIRAPRINE DIBROMIDE] | > 40 mg/kg | > 100 mg/kg | 0.1 mg/kg | > 300 mg/kg | –
Cc1cc(-c2ccccc2F)nnc1NCCN1CCOCC1 | > 10 mg/kg | > 10 mg/kg | 0.5 mg/kg | 26 mg/kg | –
COc1ccccc1-c1cc(C)c(NCCN2CCOCC2)nn1 | > 10 mg/kg | > 10 mg/kg | 0.5 mg/kg | 40 mg/kg | –

Structure (SMILES) | ED50 [1] | ED50 [2] | minimal effective dose [3] | LD50 [4] | also measured
Cc1cc(-c2cccc3ccccc23)nnc1NCCN1CCOCC1 | > 2.5 mg/kg | > 2.5 mg/kg | 0.01 mg/kg | 7 mg/kg | –
CN(C)CCCN1c2ccccc2CCc2ccc(Cl)cc21 [CLOMIPRAMINE] | – | – | – | – | ED50 [11]: 3.3 mg/kg; ED50 [12]: 4.8 mg/kg
Clc1ccccc1Cc1cc(-c2ccccc2)nnc1NCCN1CCOCC1 | > 50 mg/kg | > 50 mg/kg | 10 mg/kg | 95 mg/kg | –
CCOC(=O)c1cc(-c2ccccc2)nnc1NCCN1CCOCC1 | > 50 mg/kg | – | 0.5 mg/kg | 180 mg/kg | –
Cc1cc(-c2ccc([N+](=O)[O-])cc2)nnc1NCCN1CCOCC1 | – | – | – | 35 mg/kg | –
Cc1cc(-c2ccc3ccccc3c2)nnc1NCCN1CCOCC1 | > 10 mg/kg | – | > 2 mg/kg | 23 mg/kg | –
Cc1cc(C)c(NCCN2CCOCC2)nn1 | > 50 mg/kg | > 50 mg/kg | > 10 mg/kg | > 100 mg/kg | –
Clc1ccc(Cc2cc(-c3ccccc3)nnc2NCCN2CCOCC2)cc1 | > 30 mg/kg | > 30 mg/kg | 10 mg/kg | 180 mg/kg | –
Cc1cc(-c2ccccc2)nnc1NCCN1CCOCC1C (configuration not stated) | – | 30 mg/kg | > 2 mg/kg | 110 mg/kg | ED50 [13]: 20 mg/kg
c1ccc(-c2cc(-c3ccccc3)c(NCCN3CCOCC3)nn2)cc1 | > 50 mg/kg | > 25 mg/kg | > 2 mg/kg | 150 mg/kg | –
Cc1cc(-c2ccccc2)nnc1NCCCCN | > 50 mg/kg | > 30 mg/kg | 0.1 mg/kg | 300 mg/kg | –
c1ccc(Cc2cc(-c3ccccc3)nnc2NCCN2CCOCC2)cc1 | > 50 mg/kg | > 50 mg/kg | 2 mg/kg | 131 mg/kg | –
CCCN(CCC)CCNc1nnc(-c2ccccc2)cc1C | > 30 mg/kg | > 30 mg/kg | 2 mg/kg | 76 mg/kg | –
CCc1cc(-c2ccccc2)nnc1NCCN1CCOCC1 | > 10 mg/kg | > 10 mg/kg | 2 mg/kg | 31 mg/kg | –
Cc1ccccc1-c1cc(C)c(NCCN2CCOCC2)nn1 | > 1 mg/kg | > 1 mg/kg | > 1 mg/kg | 5 mg/kg | –
Cc1cc(-c2ccccc2)nnc1NCCCN1CCOCC1 | > 30 mg/kg | > 25 mg/kg | 2 mg/kg | – | LD50 [14]: 66 mg/kg
Cc1cc(-c2cccs2)nnc1NCCN1CCOCC1 | – | – | > 10 mg/kg | 59 mg/kg | ED50 [15]: 4.2 mg/kg; ED50 [16]: 4.8 mg/kg
Cc1cc(-c2cccc(Cl)c2)nnc1NCCN1CCOCC1 | > 10 mg/kg | > 10 mg/kg | > 2 mg/kg | 21 mg/kg | –

Source: ChEMBL document CHEMBL1124408, “3-aminopyridazine derivatives with atypical antidepressant, serotonergic, and dopaminergic activities” (J Med Chem, 1989)
